The nature of data set [1]: Metabolic stability in human serum assessed as full length product remaining after 10 mins by HPLC. The format is ADME, cell-free. The settings on record: read-out: Stability. The gist of the method:
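About 0.5 A260 units compound in 1% human serum in PBS, 37 °C; aliquot taken at 10 min, analysed by anion-exchange HPLC for percent intact full-length product.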

Data set [2] has as its target T1, Toll-like receptor 8 (Homo sapiens) (UniProt Q9NR97).
T1 sequence (whole entry): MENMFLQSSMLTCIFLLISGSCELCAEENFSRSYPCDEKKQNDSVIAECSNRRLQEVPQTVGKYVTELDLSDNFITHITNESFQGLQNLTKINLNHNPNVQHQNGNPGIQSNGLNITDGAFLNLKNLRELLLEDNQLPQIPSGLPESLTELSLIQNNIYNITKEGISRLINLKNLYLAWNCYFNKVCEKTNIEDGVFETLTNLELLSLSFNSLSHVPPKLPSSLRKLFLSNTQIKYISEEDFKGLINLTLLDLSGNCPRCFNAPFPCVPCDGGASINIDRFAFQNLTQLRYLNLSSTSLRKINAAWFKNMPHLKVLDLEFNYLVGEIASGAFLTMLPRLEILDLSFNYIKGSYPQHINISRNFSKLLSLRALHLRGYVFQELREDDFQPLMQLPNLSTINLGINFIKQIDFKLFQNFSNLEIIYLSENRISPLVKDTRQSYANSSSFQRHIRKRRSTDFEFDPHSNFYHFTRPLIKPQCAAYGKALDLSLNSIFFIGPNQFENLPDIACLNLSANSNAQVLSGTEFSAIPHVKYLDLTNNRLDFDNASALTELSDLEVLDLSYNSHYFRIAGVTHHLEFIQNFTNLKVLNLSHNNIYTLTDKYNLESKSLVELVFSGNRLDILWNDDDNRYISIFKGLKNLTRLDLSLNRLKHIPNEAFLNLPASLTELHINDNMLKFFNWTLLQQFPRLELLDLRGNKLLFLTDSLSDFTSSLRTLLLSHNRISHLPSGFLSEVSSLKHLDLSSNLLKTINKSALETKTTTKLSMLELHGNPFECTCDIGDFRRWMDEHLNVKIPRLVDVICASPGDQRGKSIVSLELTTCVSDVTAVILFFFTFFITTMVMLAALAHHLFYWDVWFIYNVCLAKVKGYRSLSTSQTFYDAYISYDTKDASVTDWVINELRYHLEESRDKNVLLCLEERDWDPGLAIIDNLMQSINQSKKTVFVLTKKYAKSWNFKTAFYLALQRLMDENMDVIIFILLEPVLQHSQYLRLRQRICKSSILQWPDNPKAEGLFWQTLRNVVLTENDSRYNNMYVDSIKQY
Briefly: Activation of human TLR8 expressed in HEK293XL assessed as fold induction of NF-kappaB activity at 50 ug/ml after 18 hrs by reporter gene assay relative to control. The essentials:
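HEK293 cells stably expressing human TLR7 or TLR8, transiently transfected with SEAP reporter plasmid; medium replaced, SIMRA compounds added, 18 h incubation. Supernatant SEAP measured by QuantiBlue; expressed as fold increase in NF-κB activity over PBS control. Tabulated data at 50 μg/mL, representative of three independent experiments.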
Background: In a reporter assay the amount or activity of a reporter protein is the signal.

Data set [3] is filed under the species Homo sapiens. Briefly: Ratio of human TLR7 activity to human TLR8 activity. The essentials: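 TLR7/TLR8 ratio computed from fold NF-κB (SEAP reporter) activation in HEK293 cells stably expressing human TLR7 versus TLR8, compounds at 50 μg/mL, 18 h exposure; representative of three independent experiments.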
Data set [4] addresses Toll-like receptor 3 (Homo sapiens) (UniProt O15455). Briefly: Activation of human TLR3 expressed in HEK293 assessed as induction of NF-kappaB activity reporter gene assay. The format is cell-based.
Data set [5] is filed under the species Homo sapiens. Briefly: Immunostimulatory activity in human pDC assessed as induction of IFNalpha at 100 ug/ml after 24 hrs. Type of data set: functional. The gist of the method:
(§1)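 Human pDCs plated at 1 × 10^6 cells/mL; compounds in PBS added, 37 °C for 24 h; supernatant cytokines/chemokines by human Luminex multiplex kit.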

Data set [6] relates to PBMC. Briefly: Immunomodulatory activity in human PBMC assessed as induction of IL12 at 50 ug/ml after 24 hrs. The format is functional, cell-based. The gist of the method: (§2)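 Human PBMCs plated at 5 × 10^6 cells/mL; compounds dissolved in PBS added at various concentrations, 37 °C for 24 h. Supernatant cytokines/chemokines quantified with human Luminex multiplex kit.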

Data set [7] has as its system PBMC. Briefly: Immunomodulatory activity in human PBMC assessed as induction of TNFalpha at 50 ug/ml after 24 hrs. The format is functional, cell-based. The gist of the method:
as §2

Data set [8] deals with PBMC. Briefly: Immunomodulatory activity in human PBMC assessed as induction of IFNalpha at 50 ug/ml after 24 hrs. Type of data set: functional, cell-based. The essentials:
as §2

Data set [9] relates to PBMC. Briefly: Immunomodulatory activity in human PBMC assessed as induction of MIP1alpha at 50 ug/ml after 24 hrs. Type of data set: functional, cell-based. The gist of the method: as §2
Data set [10] has as its system PBMC. Briefly: Immunomodulatory activity in human PBMC assessed as induction of MIP1beta at 50 ug/ml after 24 hrs. The format is functional, cell-based. The gist of the method: as §2
In data set [11] the test system is PBMC. Briefly: Immunomodulatory activity in human PBMC assessed as induction of IP10 at 50 ug/ml after 24 hrs. The format is functional, cell-based. The essentials: as §2
In data set [12] the test system is PBMC. Briefly: Immunomodulatory activity in human PBMC assessed as induction of MCP1 at 50 ug/ml after 24 hrs. Type of data set: functional, cell-based. The gist of the method:
as §2

In data set [13] the test system is PBMC. Briefly: Immunomodulatory activity in human PBMC assessed as induction of IL6 at 50 ug/ml after 24 hrs. Type of data set: functional, cell-based. The gist of the method: as §2
In data set [14] the test system is PBMC. Briefly: Immunomodulatory activity in human PBMC assessed as induction of IL1-beta at 50 ug/ml after 24 hrs. Type of data set: functional, cell-based. The essentials: as §2
For data set [15], the species on record is Homo sapiens. Briefly: Immunostimulatory activity in human pDC assessed as induction of IL6 at 100 ug/ml after 24 hrs. Type of data set: functional. The gist of the method: as §1
For data set [16], the species on record is Homo sapiens. Briefly: Immunostimulatory activity in human mDC assessed as induction of IFNalpha at 100 ug/ml after 24 hrs. The format is functional. The essentials: (§3)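 Human mDCs isolated from PBMCs by CD19+ B-cell depletion then BDCA1 positive selection; plated at 1 × 10^6 cells/mL, compounds in PBS, 37 °C for 24 h; supernatant cytokines by human Luminex multiplex. Representative of four independent experiments.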

For data set [17], the species on record is Homo sapiens. Briefly: Immunostimulatory activity in human mDC assessed as induction of IP10 at 100 ug/ml after 24 hrs. The format is functional. The gist of the method:
as §3

Data set [18] is filed under the species Homo sapiens. Briefly: Immunostimulatory activity in human mDC assessed as induction of IL12 at 100 ug/ml after 24 hrs. The format is functional. The essentials: as §3
For data set [19], the species on record is Homo sapiens. Briefly: Immunostimulatory activity in human mDC assessed as induction of IL6 at 100 ug/ml after 24 hrs. The format is functional. The gist of the method: as §3
For data set [20], the species on record is Homo sapiens. Briefly: Immunostimulatory activity in human mDC assessed as induction of TNFalpha at 100 ug/ml after 24 hrs. The format is functional. The essentials: as §3
A further data set relates to Mus musculus. Briefly: Immunomodulatory activity in C57BL/6 mouse assessed as induction of IL12 release at 25 mg/kg, sc after 2 hrs by ELISA. Details: dose 25 mg/kg. The format is functional, organism-based. The gist of the method: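 Female C57BL/6 wild-type mice, 5–8 weeks old, n=3; compounds given subcutaneously at 10 or 25 mg/kg. Retro-orbital blood at 2 h; serum cytokines by mouse Luminex multiplex or IL-12 ELISA.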
A general note: ELISA stands for enzyme-linked immunosorbent assay.

Data set [21] has as its system PBMC. Briefly: Immunomodulatory activity in human PBMC assessed as induction of IFN-alpha at 100 ug/ml after 24 hrs.

Calls of active or inactive are those of the source. No cut-off for these calls is given here.

This is an account of results in ChEMBL document CHEMBL1154352, “Toll-like receptor 7 selective synthetic oligoribonucleotide agonists: synthesis and structure-activity relationship studies” (J Med Chem, 2009).

Toll-like receptor 3 (Homo sapiens), sequence (O15455 whole entry): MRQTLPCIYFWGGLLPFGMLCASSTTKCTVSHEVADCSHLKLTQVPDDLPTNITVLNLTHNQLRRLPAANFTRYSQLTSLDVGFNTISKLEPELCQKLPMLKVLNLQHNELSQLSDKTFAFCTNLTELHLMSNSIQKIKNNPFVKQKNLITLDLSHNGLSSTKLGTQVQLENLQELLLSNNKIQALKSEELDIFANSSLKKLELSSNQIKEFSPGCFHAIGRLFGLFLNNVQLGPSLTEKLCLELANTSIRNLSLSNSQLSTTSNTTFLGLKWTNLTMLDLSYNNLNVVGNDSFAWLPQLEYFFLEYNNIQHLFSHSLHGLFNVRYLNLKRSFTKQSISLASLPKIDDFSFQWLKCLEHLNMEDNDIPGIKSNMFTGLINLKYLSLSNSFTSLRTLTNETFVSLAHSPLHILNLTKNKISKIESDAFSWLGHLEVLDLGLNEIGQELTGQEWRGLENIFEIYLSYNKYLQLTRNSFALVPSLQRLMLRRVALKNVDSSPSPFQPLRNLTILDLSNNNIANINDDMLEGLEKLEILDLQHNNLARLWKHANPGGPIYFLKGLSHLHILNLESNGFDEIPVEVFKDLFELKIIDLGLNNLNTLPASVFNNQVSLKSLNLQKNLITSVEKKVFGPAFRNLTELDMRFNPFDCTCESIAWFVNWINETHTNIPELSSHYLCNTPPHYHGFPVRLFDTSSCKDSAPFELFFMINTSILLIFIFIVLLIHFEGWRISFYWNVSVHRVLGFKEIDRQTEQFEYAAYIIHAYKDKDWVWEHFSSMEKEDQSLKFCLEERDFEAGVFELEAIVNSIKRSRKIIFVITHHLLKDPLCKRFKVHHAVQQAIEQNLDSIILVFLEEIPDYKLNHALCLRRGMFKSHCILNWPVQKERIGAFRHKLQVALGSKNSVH

As for `Nc1ccn([C@@H]2O[C@H](COP(=O)(S)O[C@H]3[C@@H](O)[C@H](n4cnc5c(N)ncnc54)O[C@@H]3CO)[C@@H](OP(=O)(S)OC[C@H]3O[C@@H](n4ccc(=O)[nH]c4=O)[C@H](O)[C@@H]3OP(=O)(S)OC[C@H]3O[C@@H](n4ccc(=O)[nH]c4=O)[C@H](O)[C@@H]3OP(=O)(S)OC[C@H]3O[C@@H](n4ccc5c(=O)[nH]c(N)nc54)[C@H](O)[C@@H]3OP(=O)(S)OC[C@H]3O[C@@H](n4cnc5c(N)ncnc54)[C@H](O)[C@@H]3OP(=O)(S)OC[C@H]3O[C@@H](n4cnc5c(N)ncnc54)[C@H](O)[C@@H]3OP(=O)(S)OC[C@H]3O[C@@H](n4ccc5c(=O)[nH]c(N)nc54)[C@H](O)[C@@H]3OP(=O)(S)OC[C@H]3O[C@@H](n4ccc(N)nc4=O)[C@H](O)[C@@H]3OP(=O)(S)OC[C@H]3O[C@@H](n4ccc(=O)[nH]c4=O)[C@H](O)[C@@H]3OP(=O)(S)OC[C@H]3O[C@@H](n4ccc(=O)[nH]c4=O)[C@H](O)[C@@H]3OP(=O)(S)OCC(O)COP(=O)(S)O[C@H]3[C@@H](O)[C@H](n4ccc(=O)[nH]c4=O)O[C@@H]3COP(=O)(S)O[C@H]3[C@@H](O)[C@H](n4ccc(=O)[nH]c4=O)O[C@@H]3COP(=O)(S)O[C@H]3[C@@H](O)[C@H](n4ccc(N)nc4=O)O[C@@H]3COP(=O)(S)O[C@H]3[C@@H](O)[C@H](n4ccc5c(=O)[nH]c(N)nc54)O[C@@H]3COP(=O)(S)O[C@H]3[C@@H](O)[C@H](n4cnc5c(N)ncnc54)O[C@@H]3COP(=O)(S)O[C@H]3[C@@H](O)[C@H](n4cnc5c(N)ncnc54)O[C@@H]3COP(=O)(S)O[C@H]3[C@@H](O)[C@H](n4ccc5c(=O)[nH]c(N)nc54)O[C@@H]3COP(=O)(S)O[C@H]3[C@@H](O)[C@H](n4ccc(=O)[nH]c4=O)O[C@@H]3COP(=O)(S)O[C@H]3[C@@H](O)[C@H](n4ccc(=O)[nH]c4=O)O[C@@H]3COP(=O)(S)O[C@H]3[C@@H](O)[C@H](n4ccc(N)nc4=O)O[C@@H]3COP(=O)(S)O[C@H]3[C@@H](O)[C@H](n4cnc5c(N)ncnc54)O[C@@H]3CO)[C@H]2O)c(=O)n1` (some centres not stated), in [1], the remaining at 10 min was determined as 79%. Further, the fold change (FC) in data set [2] was 2. For the same molecule, the Ratio in the data set filed under Homo sapiens [3] was found to be 11.9. Further, in [4], the outcome was inactive. The result in the data set filed under Homo sapiens [5], in the data set filed under Homo sapiens [15], in the data set listed under Homo sapiens [16], in the data set filed under Homo sapiens [17], in the data set listed under Homo sapiens [18] and in the data set listed under Homo sapiens [19] was Active. Besides, the outcome in the data set listed under Homo sapiens [20] and with Mus musculus was Active. The Activity in the data set with PBMC [6] came to 354 pg/mL; in the data set with PBMC [7] it was 76 pg/mL; with PBMC [8] it was 230 pg/mL; with PBMC [9] it was 5630 pg/mL; with PBMC [10], 9220 pg/mL; with PBMC [11], 287 pg/mL. Also, the Activity worked out at 52900 pg/mL in the data set with PBMC [12], 2730 pg/mL in the data set on PBMC [13] and 261 pg/mL in the data set with PBMC [14]. Moreover, the IFN-alpha in the data set with PBMC [21] is 218 pg/mL.
